Data on one compound can be found in ChEMBL document CHEMBL5030505, “Assessment of NR4A Ligands That Directly Bind and Modulate the Orphan Nuclear Receptor Nurr1” (J Med Chem, 2020).

What all share (format): cell-based
Data set [1] has as its target Nuclear receptor subfamily 4 group A member 2 (Homo sapiens) (UniProt P43354). Put plainly: Modulation of full length human Nurr1 expressed in HEK293T cells co-transfected with luciferase reporter plasmid harboring NBRE response element assessed as increase in luciferase activity incubated for 18 hrs by luciferase-reporter gene assay. As to conditions: filed as modulator, dose 0.002-200 µM. In outline:
(§1)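 Full-length Nurr1 plasmid, alone (2 μg) or 1 μg plus full-length RXRα (1 μg), cotransfected with 3xNBRE- or 3xNurRE-luciferase reporter (6 μg) using Lipofectamine 2000, 18 h. Cells replated at 10,000/well for 4 h. Four ligand concentrations, or vehicle (water, ethanol or DMSO), added in quadruplicate for 18 h. Luciferase read. Fold change vs vehicle, mean ± s.e.m., one-way ANOVA vs vehicle.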
For orientation: Reporter assays use an easily measured gene product as a stand-in for the process of interest.

For data set [2] the target is unchanged. The data set is described as follows: Modulation of full length human Nurr1 expressed in SKNBE(2) cells co-transfected with luciferase reporter plasmid harboring NurRE response element assessed as increase in luciferase activity incubated for 18 hrs by luciferase-reporter gene assay. The note with it: SKNBE2, filed as modulator, dose 0.002-200 µM.
Data set [3] relates to PC-12. The data set is described as follows: Cytotoxicity in rat PC-12 cells assessed as reduction in cell viability at 0.02 to 200 uM incubated for 18 hrs by Cell Titer-Glo assay. As to conditions: pc-12, 18 h, dose 0.02-200 µM. In outline: (§2)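 Cells seeded at 1.5 million per 10-cm dish. Next day they were replated at 10,000 cells/well and rested 4 h. Ligand or vehicle (water, ethanol or DMSO, by ligand) was added in dose-response format in quadruplicate. After 18 h, viability was read by CellTiter-Glo luminescence. Data are mean ± s.e.m., generally representative of 2 independent experiments. One-way ANOVA versus vehicle.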

The target in data set [4] is Nuclear receptor subfamily 4 group A member 2 (Homo sapiens) (UniProt P43354). Put plainly: Modulation of full length human Nurr1 expressed in SKNBE(2) cells co-transfected with RXRalpha and luciferase reporter plasmid harboring NurRE response element assessed as increase in luciferase activity incubated for 18 hrs by luciferase-reporter gene assay. The note with it: SKNBE2, filed as modulator, dose 0.0002-200 µM. A digest of the protocol:
(§3)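 SK-N-BE(2)-C cells were kept in 1:1 EMEM/F12 with 10% FBS at 37°C and 5% CO2. They were cotransfected with full-length Nurr1 (1 μg), full-length RXRα (1 μg) and 3xNBRE- or 3xNurRE-luc reporter (6 μg) for 18 h, replated at 10,000 cells/well for 4 h, and then treated with ligand or vehicle in quadruplicate for 18 h. The readout was luciferase luminescence as fold over vehicle, reported as mean ± s.e.m. (n=4) from 2 independent experiments, one-way ANOVA.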

In a further data set the test system is HEK-293T. Put plainly: Cytotoxicity in human HEK293T cells assessed as reduction in cell viability at 0.02 to 200 uM incubated for 18 hrs by Cell Titer-Glo assay. As to conditions: dose 0.02-200 µM. In outline: as §2
(Cellular ATP, detected with luciferase, serves as a proxy for viable cell number.)

Another data set concerns SKNBE2. The data set is described as follows: Modulation of Gal4-fused VP16 expressed in SKNBE(2) cells co-transfected with UAS repoter gene assessed as increase in luciferase activity at 0.02 to 200 uM incubated for 18 hrs by luciferase reporter gene assay. The note with it: Human alphaherpesvirus 2, filed as modulator, dose 0.02-200 µM. In outline: (§4)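 Cells in 10-cm dishes were transfected with Gal4-VP16 expression plasmid (2 μg) plus 5xUAS-luciferase reporter (2 μg) for 18 h. They were replated at 10,000 cells/well for 4 h, then given ligand or vehicle (water, ethanol or DMSO) in quadruplicate for 18 h. Luciferase was read with Britelite Plus. Fold change is versus vehicle-treated cells, with one-way ANOVA versus vehicle.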

The target in data set [5] is Nuclear receptor subfamily 4 group A member 2 (Homo sapiens) (UniProt P43354). The data set is described as follows: Modulation of full length human Nurr1 expressed in HEK293T cells co-transfected with RXRalpha and luciferase reporter plasmid harboring NBRE response element assessed as increase in luciferase activity incubated for 18 hrs by luciferase-reporter gene assay. As to conditions: filed as modulator, dose 0.0002-200 µM. In outline: as §1
Chain of Nuclear receptor subfamily 4 group A member 2 (Homo sapiens) (P43354 whole entry): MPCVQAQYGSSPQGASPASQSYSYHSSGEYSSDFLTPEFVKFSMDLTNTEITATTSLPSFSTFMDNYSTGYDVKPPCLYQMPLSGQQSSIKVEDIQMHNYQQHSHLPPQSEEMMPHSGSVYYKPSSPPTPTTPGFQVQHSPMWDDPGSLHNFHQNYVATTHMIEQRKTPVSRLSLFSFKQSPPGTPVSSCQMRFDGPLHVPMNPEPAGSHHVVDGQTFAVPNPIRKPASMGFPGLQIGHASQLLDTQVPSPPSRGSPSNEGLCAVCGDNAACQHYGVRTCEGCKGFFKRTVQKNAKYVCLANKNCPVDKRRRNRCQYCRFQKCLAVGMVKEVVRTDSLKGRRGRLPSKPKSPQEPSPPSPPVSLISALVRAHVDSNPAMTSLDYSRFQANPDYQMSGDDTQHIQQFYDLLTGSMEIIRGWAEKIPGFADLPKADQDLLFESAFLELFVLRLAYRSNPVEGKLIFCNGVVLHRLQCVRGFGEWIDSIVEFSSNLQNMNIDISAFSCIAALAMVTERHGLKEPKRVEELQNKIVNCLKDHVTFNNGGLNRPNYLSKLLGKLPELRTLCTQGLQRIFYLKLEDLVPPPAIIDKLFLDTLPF

In another data set the test system is HEK293T. Put plainly: Modulation of Gal4-fused VP16 expressed in HEK293T cells co-transfected with UAS repoter gene assessed as increase in luciferase activity at 0.02 to 200 uM incubated for 18 hrs by luciferase reporter gene assay. The note with it: Human alphaherpesvirus 2, filed as modulator, dose 0.02-200 µM. In outline: as §4
The target of data set [6] is Nuclear receptor subfamily 4 group A member 2 (Homo sapiens) (UniProt P43354). The data set is described as follows: Modulation of full length human Nurr1 expressed in PC12 cells co-transfected with RXRalpha and luciferase reporter plasmid harboring NBRE response element assessed as increase in luciferase activity incubated for 18 hrs by luciferase-reporter gene assay. As to conditions: PC-12, filed as modulator, dose 0.0002-200 µM. A digest of the protocol: (§5)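 PC12 cells were grown at 37°C and 5% CO2 in […] medium with 15% horse serum and 2.5% FBS. They were transfected with full-length Nurr1 (1 μg) plus full-length RXRα (1 μg) and 3xNBRE- or 3xNurRE-luciferase reporter (6 μg) for 18 h, then replated at 10,000 cells/well for 4 h. Ligand or vehicle (water, ethanol or DMSO) was added in quadruplicate for 18 h. Luminescence was read as fold change over vehicle. Results are mean ± s.e.m., n=4, from 2 independent experiments, analysed by one-way ANOVA against vehicle.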

For data set [7] the target is unchanged. Put plainly: Modulation of full length human Nurr1 expressed in PC12 cells co-transfected with luciferase reporter plasmid harboring NBRE response element assessed as increase in luciferase activity incubated for 18 hrs by luciferase-reporter gene assay. The note with it: PC-12, filed as modulator, dose 0.002-200 µM. A digest of the protocol:
(§6)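 Here PC12 cells (FK-12 medium, 15% horse serum, 2.5% FBS, 37°C, 5% CO2) received full-length Nurr1 (2 μg) without RXRα, plus 3xNBRE- or 3xNurRE-luciferase reporter (6 μg), for 18 h. Cells were replated at 10,000/well for 4 h, then treated with ligand or vehicle in quadruplicate for 18 h. Luciferase luminescence was normalized to vehicle-treated cells. Results are mean ± s.e.m. (n=4) from 2 independent experiments, with one-way ANOVA against vehicle.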

Data set [8] concerns PC-12. The data set is described as follows: Modulation of Gal4-fused VP16 expressed in PC12 cells co-transfected with UAS repoter gene assessed as increase in luciferase activity at 0.02 to 200 uM incubated for 18 hrs by luciferase reporter gene assay. As to conditions: Human alphaherpesvirus 2, filed as modulator, dose 0.02-200 µM. In outline:
as §4

Data set [9] deals with Nuclear receptor subfamily 4 group A member 2 (Homo sapiens) (UniProt P43354). The data set is described as follows: Modulation of full length human Nurr1 expressed in HEK293T cells co-transfected with RXRalpha and luciferase reporter plasmid harboring NurRE response element assessed as increase in luciferase activity incubated for 18 hrs by luciferase-reporter gene assay. The note with it: filed as modulator, dose 0.0002-200 µM. A digest of the protocol: as §1

For data set [10] the target is unchanged. The data set is described as follows: Modulation of full length human Nurr1 expressed in HEK293T cells co-transfected with luciferase reporter plasmid harboring NurRE response element assessed as increase in luciferase activity incubated for 18 hrs by luciferase-reporter gene assay. As to conditions: filed as modulator, dose 0.002-200 µM. In outline:
as §1

A further data set deals with SK-N-BE(2). The data set is described as follows: Cytotoxicity in human SKNBE2 cells assessed as reduction in cell viability at 0.02 to 200 uM incubated for 18 hrs by Cell Titer-Glo assay. As to conditions: dose 0.02-200 µM. In outline: as §2
In data set [11] the target is Nuclear receptor subfamily 4 group A member 2 (Homo sapiens) (UniProt P43354). The data set is described as follows: Modulation of full length human Nurr1 expressed in PC12 cells co-transfected with RXRalpha and luciferase reporter plasmid harboring NurRE response element assessed as increase in luciferase activity incubated for 18 hrs by luciferase-reporter gene assay. As to conditions: PC-12, filed as modulator, dose 0.0002-200 µM. A digest of the protocol: as §5

Data set [12] shares this target. The data set is described as follows: Modulation of full length human Nurr1 expressed in SKNBE(2) cells co-transfected with RXRalpha and luciferase reporter plasmid harboring NBRE response element assessed as increase in luciferase activity incubated for 18 hrs by luciferase-reporter gene assay. The note with it: SKNBE2, filed as modulator, dose 0.0002-200 µM. In outline: as §3

Data set [13] has the same target. The data set is described as follows: Modulation of full length human Nurr1 expressed in PC12 cells co-transfected with luciferase reporter plasmid harboring NurRE response element assessed as increase in luciferase activity incubated for 18 hrs by luciferase-reporter gene assay. The note with it: PC-12, filed as modulator, dose 0.002-200 µM. A digest of the protocol:
as §6

Data set [14] has the same target. Put plainly: Modulation of full length human Nurr1 expressed in SKNBE(2) cells co-transfected with luciferase reporter plasmid harboring NBRE response element assessed as increase in luciferase activity incubated for 18 hrs by luciferase-reporter gene assay. As to conditions: SKNBE2, filed as modulator, dose 0.002-200 µM.

Activity calls are given as the source filed them. The calls are words filed in the database; no cut-off is given here.

Take `COc1ccc(-c2cc3onc(-c4ccccc4)c3c(=O)n2C)cc1`: the Activity result in [1] was “Dose-Dependent Effect”; in data set [2], “Dose-Dependent Effect”; in the data set on PC-12 [3], “Non-Toxic”; in [4], “Dose-Dependent Effect”; with HEK-293T, “Non-Toxic”; in data set [5] it was “Dose-Dependent Effect”. Further, the Activity result in data set [6] is “Dose-Dependent Effect”; in data set [7], “Dose-Dependent Effect”; in [9] it was “Dose-Dependent Effect”; in data set [10], “Dose-Dependent Effect”; in the data set on SK-N-BE(2) it was “Non-Toxic”; in data set [11], “Dose-Dependent Effect”. Also, the Activity result in [12], in data set [13] and in data set [14] was “Dose-Dependent Effect” in each case. Also, the outcome in the data set on SKNBE2, in the data set with HEK293T and with PC-12 [8] was Active.
